Bioassay records (PubChem BioAssay)
The list is not random: actives were taken first. Their share in the collection is about 1.7%.
LMPTP block = blocks human LMPTP phosphatase | P24666 | recombinant LMPTP-A, OMFP fluorogenic substrate, fluorescence intensity | inhibition, % at 20 µM | 360,000 tested, 0.22% active | AID 651560;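 active = compounds that cut the enzyme signal by at least half of the control window in the single-dose screen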;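 note: plate controls were DMSO wells with enzyme plus substrate for no effect and substrate without enzyme for full effect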
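Material: LMPTP-A; amount: 0.625 nM enzyme; doses: single 20 µM dose; times: reaction 50 min, room temperature, dark; technique: fluorescence intensity of OMFP turnover product; benchmarks: no-enzyme and uninhibited controls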
SUMO1-SIM PPI = modulators of human SUMO1-mediated protein-protein interactions; SUMO1 binding to a labelled peptide, TR-FRET, 1 h; 360,000 tested, 0.33% active; AID 602429; inhibition, % at 20 µM; in the data active = inhibition above about 37%
Scp1 inh = blocks human Scp-1 phosphatase activity. 340,000 tested, 0.88% active. inhibition, % at 20 µM. AID 493091. Recombinant Scp1, phosphopeptide, malachite green phosphate absorbance;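 active = inhibition above about 50% at 20 µM, limit read from the data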;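 note: plate controls were DMSO wells with enzyme for no effect and wells lacking enzyme for full effect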
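Test system: SCP-1 catalytic domain; Buffer or medium: Acidic Tris acetate buffer with magnesium and detergent; Also added: Phosphorylated 17-residue peptide substrate; Compound: single 20 µM dose, 1% DMSO; Schedule: enzyme reaction 45 min at room temperature, colour 5 min, stabilisation 30 min; Signal: Phosphate-binding colour reagent, absorbance read at 630 nm.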
STEP block = inhibitors of human striatal-enriched phosphatase STEP; 360,000 tested, 0.25% active; inhibition, % at 20 µM; recombinant STEP, OMFP fluorogenic substrate, fluorescence;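 active = inhibition at 20 µM, scaled per plate between control wells, above about 37%, limit read from the data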;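 note: 0% = DMSO with enzyme and substrate and 100% = substrate only without enzyme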
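System: isolated STEP enzyme; schedule: 20 min enzyme reaction at room temperature, protected from light; medium: Bis-Tris buffer pH 6.0, 2.5 mM DTT, 0.005% Tween 20; signal: fluorescence, 480/540 nm; dosing: single compound dose of 20 µM, 1% DMSO final; also added: OMFP substrate, 25 µM final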
DNMT1 block = blocks human DNA methyltransferase DNMT1; AID 588458; inhibition (reported as % activation of signal), % at 10 µM; DNMT1 molecular beacon, Hinp1I cleavage, fluorescence; 360,000 tested, 0.83% active; in the data active = inhibition above about 50%
Scp1 confirm = Scp-1 (human) inhibition, single-dose confirmed; inhibition, % at 20 µM; 2,500 tested, 61% active; AID 540281; recombinant SCP-1 catalytic domain, phosphate release, malachite green absorbance; shares compounds with Scp1 inh;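 note: plate controls were DMSO with enzyme for no effect and buffer wells lacking enzyme for full effect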
MG interference = colorimetric interference in Scp-1 counter-screen. shares compounds with Scp1 inh. Colorimetric interference counterscreen, malachite green absorbance 630 nm. apparent inhibition (interference), % at 20 µM. 2,500 tested, under 10 active;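 note: compounds added after enzyme reaction finished so only phosphate colour detection is probed; plate controls were DMSO wells with completed Scp-1 reaction for no effect and substrate wells lacking enzyme for full effect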
Scp1 DSF = binds human Scp-1, shifting its melting temperature; shares compounds with Scp1 inh; Recombinant SCP1, Sypro Orange thermal shift Tm; thermal shift relative to vanadate control, % at 40 µM; 1,500 tested, 25% active; AID 540329;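 active = substances whose mean melting-temperature shift, as a percentage of the reference inhibitor's shift, reaches about 5.3%, limit read from the data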;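 note: 0% = Tm of DMSO wells and 100% = Tm with sodium orthovanadate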
Beacon interf DR = beacon fluorescence artifact, dose response counter-screen. shares compounds with DNMT1 block. molecular beacon fluorescence, spectral interference counter-screen. IC50, µM. 200 tested, under 10 active; call rule not given here
DNMT1 confirm = DNMT1 inhibition confirmation, single concentration | shares compounds with DNMT1 block | DNMT1 molecular beacon HinP1I cleavage, fluorescence | inhibition, % at 10 µM | 2,300 tested, 8% active | AID 602385;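 active = average inhibition of at least 30% in the single-concentration confirmation test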
DNMT1 interf = counter-screen for DNMT1 inhibitors: spectral interference; shares compounds with DNMT1 block; DNMT1 molecular beacon spectral interference counterscreen, fluorescence 485/520; activation (fluorescence interference), % at 10 µM; 2,300 tested, 1% active; AID 602387;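 active = activation of at least 30% at 10 µM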;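 note: DNMT1 catalytic domain with a HinP1I cleavage step and a FAM/dabcyl DNA beacon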
* hit, by the source's call.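 Rule for the calls, unless noted: active = inhibition of at least 30% at 20 µM; inactive = the rest.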

For O=C(COC(=O)c1ccccc1)NCc1ccco1 the results were LMPTP block 14.2, SUMO1-SIM PPI 2.7, Scp1 inh 104.4*, STEP block -1.6, DNMT1 block 74.1*, Scp1 confirm 63.2*, MG interference -8.7, Scp1 DSF -18.3, DNMT1 confirm 6.0 and DNMT1 interf 4.2.
Screening CC(C)(C)c1ccc(C(=O)N2CCCC2c2cccs2)cc1 (configuration not stated) returned LMPTP block 2.7, SUMO1-SIM PPI -0.3, Scp1 inh -4.4, STEP block -0.3 and DNMT1 block 1.9.
`O=C(COC(=O)c1ccccc1Nc1cccc(C(F)(F)F)c1)NCc1ccco1` gave LMPTP block 19.7, SUMO1-SIM PPI 5.9, Scp1 inh 77.3*, STEP block 18.3, DNMT1 block 90.8*, Scp1 confirm 53.2*, MG interference -23.0, Scp1 DSF 5.3*, DNMT1 confirm 5.9 and DNMT1 interf 3.6.
O=C(COC(=O)c1ccc(Br)o1)NCc1ccco1 was read as LMPTP block 15.5, SUMO1-SIM PPI 4.4, Scp1 inh 74.0*, STEP block 1.9, DNMT1 block 58.4*, Scp1 confirm 65.1*, MG interference -6.0, Scp1 DSF -5.9, DNMT1 confirm 2.0 and DNMT1 interf 1.5.
Screening CCC(C)NC(=O)c1cn(CC)c2ccc(S(=O)(=O)N3CCCCCC3)cc2c1=O (configuration not stated) returned LMPTP block 1.5, SUMO1-SIM PPI -7.1, Scp1 inh 0.6, STEP block -0.1 and DNMT1 block -3.2.
COC(=O)c1cccc(NC(=O)Cc2coc3cc(OC)ccc23)c1 was read as LMPTP block 0.6, SUMO1-SIM PPI 1.0, Scp1 inh -10.5, STEP block -2.6 and DNMT1 block -3.6.
COc1ccccc1N(CC(=O)NCc1ccco1)S(=O)(=O)c1ccc(C)cc1 was read as LMPTP block 9.0, SUMO1-SIM PPI 22.3, Scp1 inh 87.1*, STEP block 61.0*, DNMT1 block 93.4*, Scp1 confirm 73.0*, MG interference -5.4, Scp1 DSF 3.6, DNMT1 confirm 5.0 and DNMT1 interf -0.4.
Cc1occc1C(=O)NCc1cccc(CNC(=O)c2ccoc2C)c1 was read as LMPTP block 6.9, SUMO1-SIM PPI 25.0, Scp1 inh 50.5*, STEP block 3.7, DNMT1 block 51.0*, Scp1 confirm 73.3*, MG interference -9.0, Scp1 DSF 4.8, DNMT1 confirm 18.1 and DNMT1 interf 3.1.
`C=CCOc1ccc(C=NNc2ccc(S(=O)(=O)Nc3ccccc3C(=O)O)cc2[N+](=O)[O-])cc1OC` gave LMPTP block 100.1*, SUMO1-SIM PPI 69.2*, Scp1 inh 70.6*, STEP block 100.5*, DNMT1 block 90.0*, Scp1 confirm 82.2*, MG interference -18.6, Scp1 DSF 14.9*, Beacon interf DR >99, DNMT1 confirm 110.2* and DNMT1 interf -12.4.
Cc1cccc(CNS(=O)(=O)c2csc(C(N)=O)c2)c1 was read as LMPTP block -2.4, SUMO1-SIM PPI 7.8, Scp1 inh -11.0, STEP block -5.0, DNMT1 block 0.7, Scp1 confirm -9.3 and MG interference -12.0.
O=C(CCN1C(=O)[C@@H]2Cc3ccccc3CN2C1=O)Nc1cccc(F)c1 was read as LMPTP block -1.8, SUMO1-SIM PPI 3.8, Scp1 inh -5.2, STEP block 1.5 and DNMT1 block 2.2.
Screening O=C(CN1CCSC1=O)N1CCN(S(=O)(=O)c2ccc(F)cc2)CC1 returned LMPTP block 0.0, SUMO1-SIM PPI 1.3, Scp1 inh -4.0, STEP block -1.0 and DNMT1 block -0.4.
Screening CC(=O)Nc1ccc(NC(=O)C(C)OC(=O)[C@@H]2CCCN2C(=O)c2cccs2)cc1 (some centres not stated) returned LMPTP block -1.0, SUMO1-SIM PPI 6.5, Scp1 inh -12.4, STEP block -1.3 and DNMT1 block -0.5.
For O=C(/C=C/c1ccc2c(c1)S(=O)(=O)N(Cc1ccccc1)[C@H]2CC(=O)N1CCOCC1)N1CCOCC1 the results were LMPTP block 0.3, SUMO1-SIM PPI 1.3, Scp1 inh 2.4, STEP block 2.0 and DNMT1 block 11.7.
Screening COc1cc(O)c(C(C)=O)c(CC(=O)O)c1 returned LMPTP block 0.9, SUMO1-SIM PPI 3.8, Scp1 inh 63.6*, STEP block 0.7, DNMT1 block 50.4*, Scp1 confirm 48.6*, MG interference -12.0, Scp1 DSF 9.4*, DNMT1 confirm 9.8 and DNMT1 interf -1.3.
`O=C(NC1CC1)C1CCN(S(=O)(=O)c2cc([N+](=O)[O-])ccc2Cl)CC1` gave LMPTP block 43.2, SUMO1-SIM PPI -11.5, Scp1 inh 75.7*, STEP block 0.3, DNMT1 block 89.7*, Scp1 confirm 68.9*, MG interference -11.4, Scp1 DSF 11.4*, DNMT1 confirm 6.0 and DNMT1 interf -1.8.
Cc1cc(Br)ccc1SCC(=O)OCC(=O)NCc1ccco1 was read as LMPTP block 5.8, SUMO1-SIM PPI 19.5, Scp1 inh 75.2*, STEP block 6.9, DNMT1 block 82.1*, Scp1 confirm 61.3*, MG interference -17.2, Scp1 DSF 1.0, DNMT1 confirm 9.0 and DNMT1 interf -2.1.
Screening CC[C@]12c3[nH]c4cc(-c5ccco5)ccc4c3CCN1C(=O)[C@@H](CC(=O)NCCCn1ccnc1)C[C@@H]2C(=O)N1CCN(C(=O)c2ccco2)CC1 returned LMPTP block -2.7, SUMO1-SIM PPI -11.2, Scp1 inh 3.9, STEP block -1.7 and DNMT1 block -0.5.
`Cc1cn2c(=O)c(C(=O)N3CCN(c4ccccc4Cl)CC3)cnc2s1` gave LMPTP block -1.3, SUMO1-SIM PPI -0.3, Scp1 inh -1.2, STEP block -0.9 and DNMT1 block 3.6.
For O=C(O)c1ccc(COc2c(F)c(F)c(F)c(F)c2F)o1 the results were LMPTP block -1.4, SUMO1-SIM PPI -0.2, Scp1 inh 56.8*, STEP block 8.0, DNMT1 block 56.3*, Scp1 confirm 47.9*, MG interference -18.4, Scp1 DSF 4.3, DNMT1 confirm -0.6 and DNMT1 interf -0.1.
